Source: PubChem BioAssay (The Scripps Research Institute Molecular Screening Center)
Sampled rows, rich in hits. Any-hit rate of the full collection: about 2.8%.
PAFAH1B3 FP inh: PAFAH1B3 (human) inhibition; recombinant PAFAH1B3, FP-rhodamine probe, fluorescence polarization; inhibition, % at 3.39 µM; 0.28% of 340,000 active; AID 492972;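 active means inhibition above the screen-wide average of all tested compounds plus 3 SD, cut at about 25% in these data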
pPAFAH inh: pPAFAH (human) enzyme inhibition; inhibition, % at 3.39 µM; Q13093; 1.5% of 330,000 active; recombinant pPAFAH, FP-rhodamine probe fluorescence polarization;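 active means inhibition above the mean inhibition across the screen plus 3 SD, cut at about 25% in these data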;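 further: inhibitors block binding of the rhodamine activity-based probe so polarization drops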
Target sequence (Q13093 whole entry, looked up): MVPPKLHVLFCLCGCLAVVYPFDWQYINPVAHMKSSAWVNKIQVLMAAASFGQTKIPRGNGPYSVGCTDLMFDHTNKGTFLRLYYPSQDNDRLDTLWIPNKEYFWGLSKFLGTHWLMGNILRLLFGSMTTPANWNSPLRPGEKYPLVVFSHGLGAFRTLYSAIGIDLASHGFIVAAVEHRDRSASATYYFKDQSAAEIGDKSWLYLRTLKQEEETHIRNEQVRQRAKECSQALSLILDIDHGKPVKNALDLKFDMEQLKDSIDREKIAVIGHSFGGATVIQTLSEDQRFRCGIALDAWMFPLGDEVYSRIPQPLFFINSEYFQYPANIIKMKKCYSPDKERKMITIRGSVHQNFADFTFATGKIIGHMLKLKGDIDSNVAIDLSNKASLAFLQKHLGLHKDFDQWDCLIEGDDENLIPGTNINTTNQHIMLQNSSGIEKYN
ABHD4 inh: inhibits mouse alpha/beta hydrolase domain 4. Q8VD66. 0.54% of 370,000 active. inhibition, % at 8.92 µM. purified mABHD4, FP-Rh probe fluorescence polarization;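 active means inhibition exceeding the mean over every tested compound plus 3 SD, cut at about 30% in these data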
Target sequence (Q8VD66 whole entry, looked up, the tested form may be a part): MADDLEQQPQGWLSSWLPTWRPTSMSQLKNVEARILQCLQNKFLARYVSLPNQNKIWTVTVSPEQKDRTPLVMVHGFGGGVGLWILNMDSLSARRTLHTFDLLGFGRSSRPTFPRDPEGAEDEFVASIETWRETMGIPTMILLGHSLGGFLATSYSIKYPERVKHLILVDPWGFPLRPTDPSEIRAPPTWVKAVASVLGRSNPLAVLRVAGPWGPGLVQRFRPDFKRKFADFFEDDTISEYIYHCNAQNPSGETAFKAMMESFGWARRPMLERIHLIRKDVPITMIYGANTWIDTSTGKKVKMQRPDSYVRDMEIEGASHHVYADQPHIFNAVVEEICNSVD
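Assay system: mABHD4 protein; medium: HEPES pH 7.0, NaCl, Pluronic buffer; dosing: 8.92 µM, single dose; schedule: 45 min + 60 min at 25 °C; signal: FP readout, ex 525 nm / em 598 nm; read-out: normalized percent inhibition of probe labeling; repeats: single replicate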
HTRA1 inhibitor: inhibitors of human serine peptidase HTRA1; Q92743; AID 504803; recombinant HTRA1, FP-rhodamine activity-based probe, fluorescence polarization; inhibition, % at 5.96 µM; 0.5% of 340,000 active; in the data active means inhibition above about 36%
PAFAH2 inh: PAFAH2 (human) inhibition; Q99487; recombinant PAFAH2, FP-rhodamine activity probe, fluorescence polarization; inhibition, % at 3.39 µM; 0.99% of 340,000 active;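 active means inhibition above the mean over all tested compounds plus 3 SD, cut at about 30% in these data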;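 further: inhibitors block probe labeling of enzyme so polarization drops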
PAFAH1B2 FP inh: blocks human PAF acetylhydrolase 1b catalytic subunit 2; P68402; recombinant PAFAH1B2, FP-rhodamine activity probe, fluorescence polarization; inhibition, % at 3.39 µM; 1.2% of 340,000 active;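 active means inhibition above the mean of all tested compounds plus 3 SD, cut at about 24% in these data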
PAFAH2 FP conf: PAFAH2 (human) inhibition, confirmed; shares compounds with PAFAH2 inh; recombinant PAFAH2, FP-rhodamine activity probe, fluorescence polarization; inhibition, % at 3.39 µM; 65% of 2,300 active; AID 493030;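 active means mean inhibition over three repeats above a set limit taken from the earlier primary screen, cut at about 30% in these data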;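 further: inhibitor blocks binding of rhodamine activity probe so polarization falls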
Of the large screens only hits and unclear results are named; the others gave an inactive call (follow-up assays come after a bar, where shown).

O=C(O)CCCN1C(=O)C2C3CC(C2C1=O)C1C(c2ccccc2)c2sc(=O)n(-c4ccccc4)c2SC31 (stereo unspecified)	none
N#CC1(NC(=O)COC(=O)c2cccc(-n3cnnn3)c2)CCCCC1	PAFAH2 inh 73 | PAFAH2 FP conf 72
O=C(c1cc(Br)cc(Br)c1)N1CCC(Oc2cccnc2)CC1	none (no result: PAFAH1B3 FP inh, pPAFAH inh, HTRA1 inhibitor, PAFAH2 inh, PAFAH1B2 FP inh)
CC1CCCC(C)N1C(=O)COC(=O)c1ccco1 (stereo unspecified)	PAFAH2 inh 31 | PAFAH2 FP conf inactive
Cc1ccc(C)c(N2CCN(C(C(=O)NC3CCCC3)c3ccco3)CC2)c1 (stereo unspecified)	none (no result: PAFAH1B3 FP inh, pPAFAH inh, HTRA1 inhibitor, PAFAH2 inh, PAFAH1B2 FP inh)
COc1ccc(/C=C/C(=O)OCC(=O)Nc2ccc(OC)c(S(=O)(=O)N3CCCCC3)c2)cc1	none
COc1ccc(C(=O)OCC(=O)NC(=O)NC2CCCC2)cc1OC	PAFAH2 inh 30 | PAFAH2 FP conf inactive
O=C(COC(=O)c1cccc(O)c1)Nc1ccc(OC(F)F)cc1	PAFAH2 inh 64 | PAFAH2 FP conf 54
COc1ccc(CN2C/C(=C/c3ccccc3)N3C(=O)C[C@@H](c4ccc5ccccc5c4)N=C23)c(OC)c1	none (no result: PAFAH1B3 FP inh, pPAFAH inh, HTRA1 inhibitor, PAFAH2 inh, PAFAH1B2 FP inh)
CCOC(=O)COc1ccc(/C=C2/C(=O)NN(c3ccc(F)cc3)C2=O)cc1OC	none
COc1cc2c(C(F)(F)F)c(-c3ccsc3)oc(=O)c2cc1OC	PAFAH2 inh 59 | PAFAH2 FP conf 39
Cc1cc(C(=O)OCC(=O)NC2CCCC(C)C2C)c(C)o1 (stereo unspecified)	PAFAH2 inh 82 | PAFAH2 FP conf 67
CCN(CC)c1ccc(C(=O)OCC(=O)Nc2ccccc2-c2ccccc2)cc1	PAFAH2 inh 77 | PAFAH2 FP conf 51
CNc1ccc(C(=O)OCC(=O)NC(=O)NC2CCCC2)cc1[N+](=O)[O-]	PAFAH2 inh 41 | PAFAH2 FP conf inactive
O=c1c2c(nc3cc(-c4ccccc4)[nH]n13)CCS2	PAFAH2 inh 43 | PAFAH2 FP conf inactive
NS(=O)(=O)c1cccc(NC(=O)COC(=O)c2ccccc2SCC(=O)N2CCCC2)c1	PAFAH2 inh 40 | PAFAH2 FP conf 36
CCCCOC(=O)n1c(=O)oc2ccc(S(=O)(=O)N3CCCCC3)cc21	PAFAH2 inh 66 | PAFAH2 FP conf 61
O=[N+]([O-])c1cccc(NN=Nc2ccccc2)c1	none
CCC(CO)Oc1cc(NC(=O)c2ccccc2F)c2ncn(C(C)C)c2c1 (stereo unspecified)	none
CC1(C)CC(NC(=O)c2ccccc2)CC(C)(C)N1	none
O=C(CCS(=O)(=O)c1ccc(Cl)cc1)N1CCN(S(=O)(=O)c2cccs2)CC1	PAFAH2 inh 51 | PAFAH2 FP conf 40
C[C@H]1[C@H](NC(=O)c2ccc(C(C)(C)C)cc2)CC[C@@]23CCCN2C(=O)CCC[C@@H]13	none (no result: PAFAH1B3 FP inh, pPAFAH inh, HTRA1 inhibitor, PAFAH2 inh, PAFAH1B2 FP inh)
CCC(CO)Oc1cc(NC(=O)Cc2ccccc2F)c2ncn(C(C)C)c2c1 (stereo unspecified)	PAFAH2 inh 40 | PAFAH2 FP conf inactive
Cc1c(C(c2cc3c(cc2Br)OCO3)c2c(C)n(C)n(-c3ccccc3)c2=O)c(=O)n(-c2ccccc2)n1C	PAFAH2 inh 81 | PAFAH2 FP conf 77
N#Cc1cccc(CNCC(=O)N2CCC3(CC2)OCCO3)c1	none (no result: PAFAH1B3 FP inh, pPAFAH inh, HTRA1 inhibitor, PAFAH2 inh, PAFAH1B2 FP inh)
N#CC1(NC(=O)COC(=O)c2ccccc2[N+](=O)[O-])CCCCC1	PAFAH2 inh 69 | PAFAH2 FP conf 74
O=C1NC(=S)SC1=Cc1ccccc1Cl	none (no result: pPAFAH inh)
COc1ccc(NC(=O)COC(=O)/C=C/c2ccc(OC)c(S(=O)(=O)N3CCOCC3)c2)cc1	PAFAH2 inh 62 | PAFAH2 FP conf 58
CC(C)n1nccc1NC(=O)COC(=O)c1ccc(NC(N)=O)cc1	PAFAH2 inh 65 | PAFAH2 FP conf 46
O=C(Nc1c(-c2ccc(C(F)(F)F)cc2)nc2ncccn12)c1ccccc1	none (no result: PAFAH1B3 FP inh, pPAFAH inh, HTRA1 inhibitor, PAFAH2 inh, PAFAH1B2 FP inh)
O=C(NC1CCCCC1)O[C@H]1CC[C@@]23CCCN2C(=O)CCC[C@H]3C1	none (no result: PAFAH1B3 FP inh, pPAFAH inh, HTRA1 inhibitor, PAFAH2 inh, PAFAH1B2 FP inh)
NS(=O)(=O)c1cccc(NC(=O)c2ccccc2NS(=O)(=O)c2ccc(F)cc2)c1	PAFAH2 inh 42 | PAFAH2 FP conf 47
Cc1ccc(C(=O)OCC(=O)NC2CCCCC2)o1	PAFAH2 inh 68 | PAFAH2 FP conf 46
CCCC(C)NC(=O)COC(=O)c1ccccc1SCC(=O)NC(C)CCC (stereo unspecified)	PAFAH2 inh 39 | PAFAH2 FP conf 43
Cc1cccc(C(=O)OCC(=O)N2CCCC2=O)c1O	PAFAH2 inh 38 | PAFAH2 FP conf inactive
O=[N+]([O-])c1ccc(N=NNc2ccccc2)cc1	none (no result: ABHD4 inh)
CCCCCCCCN1CCS(=O)(=O)N(Cc2ccc(C(F)(F)F)cc2)C(C(=O)OC)C1 (stereo unspecified)	none (no result: PAFAH1B3 FP inh, pPAFAH inh, HTRA1 inhibitor, PAFAH2 inh, PAFAH1B2 FP inh)
CCCC1CCC2(CC1)CCC2OC(=S)Nc1ccccc1C(F)(F)F (stereo unspecified)	none (no result: PAFAH1B3 FP inh, pPAFAH inh, HTRA1 inhibitor, PAFAH2 inh, PAFAH1B2 FP inh)
CCOC(=O)c1c(C)[nH]c(C(=O)OCC(=O)NC2(C#N)CCCCC2)c1C	PAFAH2 inh 57 | PAFAH2 FP conf 52
N#CC1(NC(=O)COC(=O)c2ccc(-c3ccc(O)cc3)cc2)CCCCC1	PAFAH2 inh 76 | PAFAH2 FP conf 72
CCOC(=O)[C@]12CCCCC/C=C\1N(Cc1ccc(OC)cc1)C(=O)[C@H]2CC(=O)NCc1ccccc1	none (no result: PAFAH1B3 FP inh, pPAFAH inh, HTRA1 inhibitor, PAFAH2 inh, PAFAH1B2 FP inh)
Cc1cc(N2CCN(Cc3ccc4c(c3)OCO4)CC2)n2nc(C)nc2n1	none (no result: PAFAH1B3 FP inh, pPAFAH inh, HTRA1 inhibitor, PAFAH2 inh, PAFAH1B2 FP inh)
CC(C)Cc1nnc(NC(=O)C23CC4CC(CC(C4)C2)C3)s1	none
CCc1noc(C)c1C(=O)N(C)CC(=O)Nc1ccccc1Br	none
N#Cc1ccsc1NC(=O)COC(=O)c1ccc(NC(N)=O)cc1	none
N#CCC(=O)Nc1ccc(C(=O)OCC(=O)NC2CCCc3ccccc32)cc1 (stereo unspecified)	PAFAH2 inh 43 | PAFAH2 FP conf 38
C/C=C/C=C/C(=O)N1C[C@H](C)N(C)C[C@H]1C	none (no result: PAFAH1B3 FP inh, pPAFAH inh, HTRA1 inhibitor, PAFAH2 inh, PAFAH1B2 FP inh)
Cc1ccc(/C=C/C(=O)OCC(=O)NCc2ccccc2)o1	PAFAH2 inh 52 (no result: pPAFAH inh) | PAFAH2 FP conf 40
Cc1cc2c(NC(=O)CCCC(=O)O)cccc2nn1	none
CCCNC(=O)COC(=O)/C=C/c1ccc(C)o1	PAFAH2 inh 40 | PAFAH2 FP conf 37
CCCC[C@H]1C2CC(OC(=O)Nc3ccccc3Cl)C(C2)[C@H]2CCCCN21 (stereo partly specified)	none (no result: PAFAH1B3 FP inh, pPAFAH inh, HTRA1 inhibitor, PAFAH2 inh, PAFAH1B2 FP inh)
Cc1cc(=O)[nH]c(SCC(=O)N2CC3(C)CC2CC(C)(C)C3)n1 (stereo unspecified)	none
COc1cccc(CC(=O)OCC(=O)NC2(C#N)CCCC2)c1	none
CCN(C(=O)COC(=O)c1cc(-c2ccc(C)o2)nc2ccccc12)C1CCS(=O)(=O)C1 (stereo unspecified)	PAFAH2 inh 45 | PAFAH2 FP conf inactive
CCCCC(=O)OCC(=O)C1(O)Cc2c(O)c3c(c(O)c2C(OC2CC(NC(=O)C(F)(F)F)C(O)C(C)O2)C1)C(=O)c1c(OC)cccc1C3=O (stereo unspecified)	none (no result: pPAFAH inh)
